In ChEMBL document CHEMBL5329183, “Naphthylthiazoles: a class of broad-spectrum antifungals” (RSC Med Chem, 2023):

How the values were obtained:
Format in all cases: ADME, organism-based
Settings in all cases: in vivo
[1] = Tmax in Sprague-Dawley rat at 25 mg/kg, po administered as single dose by LC/MS/MS analysis
Procedure, shortened: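 Male naïve Sprague–Dawley rats (n = 3) received a single 25 mg kg−1 dose by oral gavage in 5% ethanol/45% PEG 400/50% water. EDTA-K2 blood was sampled over 24 h. Plasma levels were measured by LC/MS/MS after acetonitrile protein precipitation, and parameters came from two-compartment analysis.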

[2] = Cmax in Sprague-Dawley rat at 25 mg/kg, po administered as single dose by LC/MS/MS analysis; set-up: dose 25 mg/kg, route po
Procedure, shortened: (§1)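 Male naïve Sprague–Dawley rats (n=3) received a single 25 mg kg−1 oral gavage dose in 5% ethanol/45% PEG 400/50% water. EDTA-K2 blood was sampled over 24 h post-dose. Plasma levels were measured by LC/MS/MS after acetonitrile protein precipitation, and parameters came from two-compartment analysis.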

[3] = Clearance in Sprague-Dawley rat at 25 mg/kg, po administered as single dose by LC/MS/MS analysis; procedure, shortened: as §1

For `Cc1nc(-c2ccc3ccccc3c2)sc1-c1nnc(N[C@@H]2CCCC[C@H]2N)o1` (relative stereo), the Tmax [1] was 3 h, the Cmax [2] was 9400 ng/mL and the CL/F [3] was 5.33 mL/min.
